ChEMBL document CHEMBL3124898, “Constituents of an extract of Cryptocarya rubra housed in a repository with cytotoxic and glucose transport inhibitory effects” (J Nat Prod, 2014)
pIC50: −log10 of the molar value.

Columns and labels:
HT-29 = assay: Cytotoxicity against human HT-29 cells; format: functional, cell-based
Outline: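 HT-29 human colon cancer cells treated with serial dilutions of test samples. IC50 derived by nonlinear regression. Measured in triplicate in two independent experiments. Paclitaxel served as positive control.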

P388 = assay: Cytotoxicity against mouse P388 cells; format: functional, cell-based
[1] = target: T1, Solute carrier family 2, facilitated glucose transporter member 1 (Homo sapiens) (UniProt P11166); assay: Inhibition of GLUT-1 in human H1299 cells assessed as 2-deoxy-D-[3H]glucose uptake at 30 uM incubated for 15 mins prior to 2-deoxy-D-[3H]glucose challenge measured after 10 mins by liquid scintillation counting analysis (reference value: 100%); format: cell-based; set-up: scale not given: the % may be the effect or the level left
T1 sequence (whole entry): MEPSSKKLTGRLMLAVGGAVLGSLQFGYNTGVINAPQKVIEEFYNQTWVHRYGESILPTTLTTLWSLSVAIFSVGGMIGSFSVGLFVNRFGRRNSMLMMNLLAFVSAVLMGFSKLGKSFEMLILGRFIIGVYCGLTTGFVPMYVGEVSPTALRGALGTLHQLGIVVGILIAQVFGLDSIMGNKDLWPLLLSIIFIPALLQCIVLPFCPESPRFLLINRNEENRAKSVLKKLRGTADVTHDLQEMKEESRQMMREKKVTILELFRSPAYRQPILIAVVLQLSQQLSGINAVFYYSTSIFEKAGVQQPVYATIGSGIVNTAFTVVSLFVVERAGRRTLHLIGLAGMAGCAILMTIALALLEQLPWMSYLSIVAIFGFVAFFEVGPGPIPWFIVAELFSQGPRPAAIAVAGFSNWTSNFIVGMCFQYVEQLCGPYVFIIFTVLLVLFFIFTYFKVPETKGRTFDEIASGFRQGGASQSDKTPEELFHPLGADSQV
Outline: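 Before dosing, H1299 human lung cancer cells were washed and held in serum-free DMEM for 2 h at 37 °C in 10% CO2, then in KRP buffer for 30 min at 37 °C. Compound was added at 30 μM final and incubated 15 min at 37 °C. Uptake was started with 37 MBq/L 2-deoxy-3H glucose plus 1 mM glucose (final) and stopped after 10 min by three cold PBS washes. Cells were NaOH-lysed and lysate radioactivity read by scintillation counting. Vehicle served as negative control and WZB117 (30 μM) as positive control. n = 3.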

Row | Activity [1] | SMILES | pIC50 (HT-29) | IC50 (HT-29) | pIC50 (P388)
1 |  | O=C1C[C@@H]2C3=C(O[C@H](c4ccccc4)CC3=O)[C@@H]3[C@H]([C@@H]2O1)[C@H]1C[C@@H]2OC(=O)C[C@@H]2[C@@]3(C(=O)/C=C/c2ccccc2)C1=O | < 5.00 |  | 
2 |  | O=C1C[C@@H]2C3=C(C=C[C@@H]2O1)O[C@@H](c1ccccc1)CC3=O [CRYPTOCARYANONE A] | 4.96 |  | 
3 |  | O=C(O)C[C@H]1CC=CC(=O)/C1=C(O)/C=C/c1ccccc1 |  | > 10 µg/mL | 
4 | 58.7% | O=C1C[C@@H]2/C(=C(O)\C=C\c3ccccc3)C(=O)C=C[C@@H]2O1 [CRYPTOCARYONE] | 6.49 |  | 7.40
5 |  | O=C1CCC[C@@H]2C[C@H](C[C@](O)(CCc3ccccc3)O2)c2c(cc(O)c(C(=O)/C=C/c3ccccc3)c2O)O1 | < 5.00 |  | 
6 |  | CC(=O)O[C@H]1C(=O)[C@@]2(C)[C@H]([C@H](OC(=O)c3ccccc3)[C@]3(O)C[C@H](OC(=O)[C@H](O)[C@@H](NC(=O)c4ccccc4)c4ccccc4)C(C)=C1C3(C)C)[C@]1(OC(C)=O)CO[C@@H]1C[C@@H]2O [PACLITAXEL] | < 5.00 |  | 
7 |  | O=C1C[C@@H]2C3=C(O[C@H](c4ccccc4)CC3=O)[C@@H]3[C@@H]([C@@H]4C=C5O[C@H](c6ccccc6)CC(=O)[C@@]53[C@H]3CC(=O)O[C@@H]43)[C@@H]2O1 | < 5.00 |  | 
8 | 15.7% | O=C(Oc1cccc(F)c1OC(=O)c1cccc(O)c1)c1cccc(O)c1 |  |  | 
9 |  | O=C(/C=C/c1ccc(O)cc1)OCCCCCCCCCCCCCCCCOC(=O)/C=C/c1ccc(O)cc1 | < 5.00 |  | 
